Measured values reported in ChEMBL document CHEMBL3098047, “Design, synthesis and structure-activity relationships of substituted oxazole-benzamide antibacterial inhibitors of FtsZ” (Bioorg Med Chem Lett, 2014).
In brackets after ≈: the same amount, converted by molar mass.

Assays:
Staphylococcus aureus [1] = assay: Antibacterial activity against Staphylococcus aureus ATCC 29213 by broth microdilution method; assay type: functional
In short: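 Broth microdilution MIC per CLSI guidelines against S. aureus ATCC 29213; MIC in µg/mL.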

[2] = molecular target: T1, Cell division protein FtsZ (Staphylococcus aureus) (UniProt P0A031); assay: Inhibition of Staphylococcus aureus ATCC 29213 FtsZ-mediated cell division phenotype
T1 sequence (whole entry): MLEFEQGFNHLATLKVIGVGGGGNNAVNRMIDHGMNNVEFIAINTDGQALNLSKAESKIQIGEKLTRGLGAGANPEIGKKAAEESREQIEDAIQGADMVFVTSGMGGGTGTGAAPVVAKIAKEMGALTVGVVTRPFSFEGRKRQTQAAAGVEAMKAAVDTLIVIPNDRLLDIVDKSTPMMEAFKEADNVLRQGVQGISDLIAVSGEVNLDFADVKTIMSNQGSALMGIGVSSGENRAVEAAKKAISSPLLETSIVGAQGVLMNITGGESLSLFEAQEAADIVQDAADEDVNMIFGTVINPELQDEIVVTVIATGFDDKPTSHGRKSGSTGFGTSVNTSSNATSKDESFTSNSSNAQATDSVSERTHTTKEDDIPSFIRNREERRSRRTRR
In short: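 S. aureus ATCC 29213 cell division inhibition assay run alongside MIC testing; value is the lowest concentration at which an inhibition of cell division phenotype was seen (µg/mL).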

Staphylococcus aureus [3] = assay: Antibacterial activity against Staphylococcus aureus harboring FtsZ G196A mutant by broth microdilution method; assay type: functional
In short: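 S. aureus ATCC 29213 derivative with G196A substitution in FtsZ; MIC by broth microdilution following CLSI guidelines; reported in µg/mL.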

[4] = Kinetic solubility of the compound in PBS buffer at pH 7.4 after 24 hrs by turbidimetric method; assay type: physicochemical; settings: read-out: Kinetic_solubility
In short: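 Turbidimetric: doubling dilutions in DMSO diluted twenty-fold into PBS pH 7.4, equilibrated 24 h at room temperature, absorbance read at 620 nm. Value is highest concentration with no measurable precipitate.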

[5] = Clearance in Balb/c mouse at 3 mg/kg, iv by LC-MS/MS analysis; assay type: ADME, organism-based; design: dose 3 mg/kg, route intravenous; settings: in vivo
[6] = Volume of distribution in Balb/c mouse at 3 mg/kg, iv by LC-MS/MS analysis; assay type: ADME, organism-based; design: dose 3 mg/kg, route intravenous; settings: in vivo
[7] = AUC in Balb/c mouse at 3 mg/kg, iv by LC-MS/MS analysis; assay type: ADME, organism-based; design: dose 3 mg/kg, route intravenous; settings: plasma
[8] = Half life in Balb/c mouse at 3 mg/kg, iv by LC-MS/MS analysis; assay type: ADME, organism-based; design: dose 3 mg/kg, route intravenous; settings: in vivo
[9] = Initial plasma concentration in Balb/c mouse at 3 mg/kg, iv by LC-MS/MS analysis; assay type: ADME, organism-based; design: dose 3 mg/kg, route intravenous

SMILES | MIC (Staphylococcus aureus [1]) [µg/mL] | MIC [2] [µg/mL] | MIC (Staphylococcus aureus [3]) [µg/mL] | other results
NC(=O)c1c(F)ccc(OC(CCO)c2nc(-c3ccc(C(F)(F)F)cc3)c(Br)o2)c1F (racemic) | 0.5 (≈ 0.959 µM) | 0.5 (≈ 0.959 µM) |  | 
COc1ccc(-c2coc(COc3ccc(F)c(C(N)=O)c3F)n2)cc1 | 2 (≈ 5.55 µM) | 2 (≈ 5.55 µM) | > 64 | 
NC(=O)c1c(F)ccc(OCc2nc(-c3ccc(C(F)(F)F)cc3)c(Br)o2)c1F | 0.12 (≈ 0.251 µM) | 0.12 (≈ 0.251 µM) | 4 (≈ 8.38 µM) | solubility kinetic at 24 h [4]: 12.5 µg/mL (≈ 26.2 µM)
NC(=O)c1c(F)ccc(OCc2nc(-c3ccc(Cl)cc3)c(N)o2)c1F | > 64 | > 64 | > 64 | 
NC(=O)c1c(F)ccc(OCc2nc(-c3ccc(Cl)cc3)c(Br)o2)c1F | 0.06 (≈ 0.135 µM) | 0.03 (≈ 0.0676 µM) | 2 (≈ 4.51 µM) | 
NC(=O)c1c(F)ccc(OCc2nc(-c3ccccc3)co2)c1F | 16 (≈ 48.4 µM) | 16 (≈ 48.4 µM) | > 64 | 
NC(=O)c1c(F)ccc(OCc2nc(-c3ccc(Cl)cc3)c(CCCO)o2)c1F | 2 (≈ 4.73 µM) | 2 (≈ 4.73 µM) | > 64 | 
CC(Oc1ccc(F)c(C(N)=O)c1F)c1nc(-c2ccc(OC(F)(F)F)cc2)c(Cl)o1 (racemic) | 0.12 (≈ 0.259 µM) | 0.25 (≈ 0.54 µM) |  | clearance [5]: 31 mL/min/kg; Vd [6]: 3.5 L/kg; AUC [7]: 1600 ng·h/mL; half-life [8]: 1.32 h; C0 [9]: 2100 ng/mL
Cc1nnc(CC(Oc2ccc(F)c(C(N)=O)c2F)c2nc(-c3ccc(C(F)(F)F)cc3)c(Br)o2)o1 (racemic) | 8 (≈ 14 µM) | 16 (≈ 27.9 µM) |  | 
NC(=O)c1c(F)ccc(OCc2nc(-c3ccc(OC(F)(F)F)cc3)c(Cl)o2)c1F | 0.12 (≈ 0.267 µM) | 0.12 (≈ 0.267 µM) | 8 (≈ 17.8 µM) | 
NC(=O)c1c(F)ccc(OC(COC(=O)NCCc2c[nH]cn2)c2nc(-c3ccc(C(F)(F)F)cc3)c(Br)o2)c1F (racemic) |  |  |  | solubility kinetic at 24 h [4]: 100 µg/mL (≈ 155 µM)
NC(=O)c1c(F)ccc(O[C@@H](CO)c2nc(-c3ccc(C(F)(F)F)cc3)c(Br)o2)c1F | 16 (≈ 31.5 µM) | 16 (≈ 31.5 µM) | 64 (≈ 126 µM) | 
NC(=O)c1c(F)ccc(OCc2nc(-c3ccc(Cl)cc3)c([N+](=O)[O-])o2)c1F | > 64 | > 64 | > 64 | 
CNCCNC(=O)OCC(Oc1ccc(F)c(C(N)=O)c1F)c1nc(-c2ccc(C(F)(F)F)cc2)c(Br)o1 (racemic) |  |  |  | solubility kinetic at 24 h [4]: 200 µg/mL (≈ 329 µM)
COc1ccc(-c2nc(COc3ccc(F)c(C(N)=O)c3F)oc2-c2ccccc2)cc1 | 0.12 (≈ 0.275 µM) | 0.12 (≈ 0.275 µM) | > 64 | 
NC(=O)c1c(F)ccc(OCc2nc(-c3ccc(OC(F)(F)F)cc3)c(I)o2)c1F | 0.06 (≈ 0.111 µM) | 0.06 (≈ 0.111 µM) | > 64 | 
NC(=O)c1c(F)ccc(OC(c2cccnc2)c2nc(-c3ccc(Cl)cc3)c(Br)o2)c1F (racemic) | 4 (≈ 7.68 µM) | 4 (≈ 7.68 µM) |  | 
CC(Oc1ccc(F)c(C(N)=O)c1F)c1nc(-c2ccc(C(F)(F)F)cc2)c(Br)o1 (racemic) | 0.06 (≈ 0.122 µM) | 0.06 (≈ 0.122 µM) |  | clearance [5]: 22 mL/min/kg; Vd [6]: 2 L/kg; AUC [7]: 2200 ng·h/mL; half-life [8]: 1.05 h; C0 [9]: 2000 ng/mL
COc1ccc(-c2nc(COc3ccc(F)c(C(N)=O)c3F)oc2C2CC2)cc1 | 0.12 (≈ 0.3 µM) | 0.12 (≈ 0.3 µM) | > 64 | 
Cc1oc(COc2ccc(F)c(C(N)=O)c2F)nc1-c1ccc(Cl)cc1 | 0.5 (≈ 1.32 µM) | 0.5 (≈ 1.32 µM) | > 64 | 
COc1ccc(-c2nc(COc3ccc(F)c(C(N)=O)c3F)oc2-c2cncs2)cc1 | 2 (≈ 4.51 µM) | 2 (≈ 4.51 µM) |  | 
NC(=O)c1c(F)ccc(OCc2nc(-c3ccc(Cl)cc3)co2)c1F | 4 (≈ 11 µM) | 4 (≈ 11 µM) | > 64 | 
NC(=O)c1c(F)ccc(OC(COC(=O)NCCN2CCCC2)c2nc(-c3ccc(C(F)(F)F)cc3)c(Br)o2)c1F (racemic) |  |  |  | solubility kinetic at 24 h [4]: 400 µg/mL (≈ 618 µM)
NC(=O)c1c(F)ccc(OCc2nc(-c3ccc(OC(F)(F)F)cc3)c(Br)o2)c1F | 0.06 (≈ 0.122 µM) | 0.03 (≈ 0.0608 µM) | 2 (≈ 4.06 µM) | 
